Assay results of several laboratories.
Protocols differ between the studies behind these lines.
MME: Neprilysin (MME, Homo sapiens, UniProt P08473)
Nos2: Nitric oxide synthase, inducible (Nos2, Mus musculus, UniProt P29477)

Structure (SMILES) | target | test | setting | measurement | value
C[C@H](C(=O)N[C@H]1COc2ccccc2[C@@H]1S(C)(=O)=O)c1ccc(F)cc1 | MME | enzyme activity, inhibitor | 10 µM | inhibition | -1%
C#Cc1n[nH]c2c(-c3cn([C@@H](C)c4ccccc4)c(=O)[nH]c3=O)cc(F)cc12 | Tyrosine-protein kinase JAK2 (JAK2, Homo sapiens, UniProt O60674) | enzyme activity, inhibitor | 0.1 µM | inhibition | -3%
Cc1nn(C)cc1-c1nc2c(N3CCN(Cc4ccc(Cl)cc4)CC3)c(Cl)cnc2[nH]1 | Phosphatidylinositol 5-phosphate 4-kinase type-2 gamma (PIP4K2C, Homo sapiens, UniProt Q8TBX8) | binding, competition with immobilised ligand | 1 µM | remaining binding | 80%
COc1ncccc1-c1cnn2ccc(N3CCN(C(=O)OC(C)C)CC3)nc12 | Dual specificity mitogen-activated protein kinase kinase 4 (MAP2K4, Homo sapiens, UniProt P45985) | binding, competition with immobilised ligand | 1 µM | remaining binding | 100%
Nc1ncc(-c2nc(N3CCOCC3)nc(N3CCOCC3)n2)c(C(F)F)n1 | Citron Rho-interacting kinase (CIT, Homo sapiens, UniProt O14578) | binding, competition with immobilised ligand | 10 µM | remaining binding | 91%
COc1cc(Nc2ncc(F)c(Nc3ccc4c(n3)NC(=O)C(C)(C)O4)n2)cc(OC)c1OC | Serine/threonine-protein kinase LATS2 (LATS2, Homo sapiens, UniProt Q9NRM7) | binding, competition with immobilised ligand | 10 µM | inhibition | 100%
CCN(CC)CCCC[C@H](NC(=O)[C@H](CC(C)C)NC(=O)[C@H](C)NC(=O)[C@H](Cc1ccccc1)NC(=O)c1ccc(C(C)(C)C)cc1)C(=O)N[C@@H](CO)C(=O)OC | Bromodomain adjacent to zinc finger domain protein 2A, bromodomain (BAZ2A, Homo sapiens, UniProt Q9UIF9) | thermal stability, DSF | 25 µM | ΔTm | -0.23 °C
Cc1sc2c(c1C)C(c1ccc(Cl)cc1)=N[C@@H](CC(=O)OC(C)(C)C)c1nnc(C)n1-2 | Stimulator of interferon genes protein (STING1, Homo sapiens, UniProt Q86WV6, H232R) | thermal stability, DSF | 200 µM | ΔTm | -1.58 °C
Cc1ncc(C)n2nc(/C=C/c3nc(N4CCCC4)cc(N4CCOCC4)n3)nc12 | Nos2 | enzyme activity, inhibitor | 10 µM | inhibition | 10%
c1ccc(C(NCCNC(c2ccccc2)c2ccccc2)c2ccccc2)cc1 | MME | enzyme activity, inhibitor | 10 µM | inhibition | 8%
COCc1c(-c2cc3cc(C)cc(OC)c3s2)c2c(N)ncnn2c1CN1CCNC(=O)C1 | Nos2 | enzyme activity, inhibitor | 10 µM | inhibition | 17%
C#Cc1n[nH]c2c(-c3cn([C@@H](C)c4ccccn4)c(=O)[nH]c3=O)cc(F)cc12 | Proto-oncogene tyrosine-protein kinase receptor Ret (RET, Homo sapiens, UniProt P07949, V804L) | enzyme activity, inhibitor | 0.1 µM | inhibition | 4.5%
